Measurements reported in the RNAGym collection of RNA variant scans (doi:10.1126/science.aae0568).
This sample holds only a part of the variants without activity.

B1: tRNA (parent)
chain: GUUCCGUUGGCGUAAUGGUAACGCGUCUCCCUCCUAAGGAGAAGACUGCGGGUUCGAGUCCCGUACGGAACG

Variants of: B1
Assay: yeast fitness relative to wild type (ratio to wild type); higher = fitter; tRNA-Arg(CCU), competitive growth, 37 C, YPD
How it was run: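 Changes in genotype frequencies gave Darwinian fitness relative to wild type. Frequencies were read by 100-nucleotide paired-end sequencing of gene amplicons before and after pooled Saccharomyces cerevisiae strains, carrying tRNA-Arg(CCU) gene variants at the native locus, were competed in YPD at 37°C for 24 hours in six replicates. A genotype was kept only with ≥ 100 starting reads, and estimates < 0.5 were set to 0.5.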

Row | Variant | yeast fitness
1 | GUUCCGUUGGCGUAAUGGUAACGCGUCUCCCUCCUCAGGAGAAGACUGCCGGUUCGAGUCCCGUACGGAACG | 0.54
2 | GUUCCGUUGGCGUAAUGGUAACGCGUCUCCCUCCUCAGGAGAAGACACCGGGUUCGAGUCCGGUACGGAACG | ≤ 0.5
3 | GUUCCGUUGGCGUAAUGGUAACGCGUCUCCCUCCUGAGGAGAAGACUGCGGGUUCGAGUCCCGUACGGAACG | 0.993
4 | GUUCCGUUGGCGUAAUGGUAACGCGUCUCCCUCCUCAGGAGAAGACUCCGGGCUCGAGUCCCGUACGGACCG | ≤ 0.5
5 | GUUCCGUUGGCGUAAUGGUAACGCGUCUCCCUCCUCAGGAGAAGACACCGGGUGCGAGUCCCGUACGGAACG | 0.544
6 | GUUCCGUUGGCGUAAUGGUAACGCGUCUCCCUCCUCAGGAGAAGACUGCGGGUACGAGUCGCGUACGGAACG | 0.635
7 | GUUCCGUUGGCGUAAUGGUAACGCGUCUCCCUCCUGUGGAGUAGACUGCGGGUUCGAGUCCCGUACGGAGCG | ≤ 0.5
8 | GUUCCGUUGGCGUAAUGGUAACGCGUCUCCCUCCUCAGGAGAAGACUGCGGGUUCGAGCCCCGUGCGGAACG | ≤ 0.5
9 | GUUCCGUUGGCGUAAUGGUAACGCGUCUCCCUCCUCAGGAGAAGACUGCGGGUUCGAGUCCCGUACGCAACG | 0.591
10 | GUUCCGUUGGCGUAAUGGUAACGCGUCUCCCUCCUCAGGAGAAGACACCGGGUGCGAGUCCCGUCCAGAACG | ≤ 0.5
11 | GUUCCGUUGGCGUAAUGGUAACGCGUCUCCCUCCUCAGGAGAAGACUGCGGGUGCGAGUCCCGUACGGAACG | 0.522
12 | GUUCCGUUGGCGUAAUGGUAACGCGUCUCCCUCCUGAGGAGCAGACUGCGGGUUCGAGUCCCGUACGGUACG | 0.744
13 | GUUCCGUUGGCGUAAUGGUAACGCGUCUCCCUCCUCAGGAGAAGACACCGGGUGCGAGUGCCGUACGGAACG | ≤ 0.5
14 | GUUCCGUUGGCGUAAUGGUAACGCGUCUCCCUCCUGAGGCGGAGACUGCGGGUUCGAGUCCCGUACGGAACG | 0.768
15 | GUUCCGUUGGCGUAAUGGUAACGCGUCUCCCUCCUCAGGAGAAGACUGCGGGUUCGAGUCCCGUACCGAACG | 0.537
16 | GUUCCGUUGGCGUAAUGGUAACGCGUCUCCCUCCUCAGGAGAAGACUGCGGGUUCGAGUCCCGUACUGAACG | 0.596
17 | GUUCCGUUGGCGUAAUGGUAACGCGUCUCCCUCCUCAGGAGAAGACUGCAGGUUAGAGUCCCGUACGGAACG | 0.766
18 | GUUCCGUUGGCGUAAUGGUAACGCGUCUCCCUCCUGGGGAGAAGCCUGCGCGUUCGAGGCCCGUACGGAACG | ≤ 0.5
19 | GUUCCGUUGGCGUAAUGGUAACGCGUCUCCCUCCUCAGGAGAAGACUGCGGGUUCAAGUCCCGUACGGAACG | 0.61

Row | Variant | yeast fitness
20 | GUUCCGUUGGCGUAAUGGUAACGCGUCUCCCUCCUCAGGAGAAGACUGCGGGUUCCAGUCCCGUACGGAACG | 0.793
21 | GUUCCGUUGGCGUAAUGGUAACGCGUCUCCCUCCUCAGGAGAAGACUGCGGGUUCCAGUCCCGUAUGGAACG | ≤ 0.5
22 | GUUCCGUUGGCGUAAUGGUAACGCGUCUCCCUCCUGGGGAGAAGACUGCGGGUUCGACUCCCGUACGGAACG | 0.649
23 | GUUCCGUUGGCGUAAUGGUAACGCGUCUCCCUCCUGAGGAGCAGACUGCGGGUUCGAGUCCCGUACGCAACG | 0.608
24 | GUUCCGUUGGCGUAAUGGUAACGCGUCUCCCUCCUCAGGAGAAGACUGCGGAUUCGAGUCACGUACGGAACG | ≤ 0.5
25 | GUUCCGUUGGCGUAAUGGUAACGCGUCUCCCUCCUGAGGAGCAGACUGCGGGUUCGAGUCCCGUACCGCACG | 0.559
26 | GUUCCGUUGGCGUAAUGGUAACGCGUCUCCCUCCUCAGGAGAAGACUGCGGGUUCGAGACCCGUACGGAACG | 0.569
27 | GUUCCGUUGGCGUAAUGGUAACGCGUCUCCCUCCUCAGGAGAAGACUGCGGGUUCGACUCCCGUACGGAACG | 0.618
28 | GUUCCGUUGGCGUAAUGGUAACGCGUCUCCCUCCUCAGGAGAAGACUGCGGGUUCGAGUCCCCUACGGAACG | 0.558
29 | GUUCCGUUGGCGUAAUGGUAACGCGUCUCCCUCCUCAGGAGAAGACCGCGGGUUCGAGUCCCGUACGGAACG | 0.674
30 | GUUCCGUUGGCGUAAUGGUAACGCGUCUCCCUCCUGAGGAGCAGACUGCGGGUUCGAGUCCCGUACGGAACG | 0.976
31 | GUUCCGUUGGCGUAAUGGUAACGCGUCUCCCUCCUCAGGAGAAGACUGCGGGGUCGAGUCCCGUACGGAACG | ≤ 0.5
32 | GUUCCGUUGGCGUAAUGGUAACGCGUCUCCCUCCUGAGGUGAAGACUGCGGGUUCGAGUCCCGUACGGAACG | 0.938
33 | GUUCCGUUGGCGUAAUGGUAACGCGUCUCCCUCCUGAGGCGAAGACUGCGGGUUCGAGUCCCGUACGGAACG | 0.961
34 | GUUCCGUUGGCGUAAUGGUAACGCGUCUCCCUCCUCAGGAGAAGACACCGGGUGCGAGUCCUGUACGGAACG | ≤ 0.5
35 | GUUCCGUUGGCGUAAUGGUAACGCGUCUCCCUCCUGAGGAGCUGAAUGCGGGUUCGAGUCCCGUACGGAACG | 0.861
36 | GUUCCGUUGGCGUAAUGGUAACGCGUCUCCCUCCUCAGGAGAAGACUGCGGGUUCGACUCCUGUACGGAACG | ≤ 0.5
37 | GUUCCGUUGGCGUAAUGGUAACGCGUCUCCCUCCUCAGGAGAAGACACCGGGUUCGAGUCUCGUACGGAACG | ≤ 0.5
38 | GUUCCGUUGGCGUAAUGGUAACGCGUCUCCCUCCUCAGGAGAAGACUGCCGGUUCGAGUCCCCUACGGAACG | 0.652
